# Compounds with a hit are over-represented: about 4.8% of the library has one in this group of screens.
# FLuc stim CS = affects firefly luciferase, flagging false hits in luciferase stimulation screens. ATPlite luciferase biochemical, luminescence, 10 min; 0 = ATP-free wells, 1 = DMSO control. activation factor at 10 µM. 200,000 tested, under 10 active. AID 1027;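 active = luciferase activation factor, scaled between plate controls, of at least 2 with compound at 10 µM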
#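 Assay system: Luciferase/luciferin detection reagent, cell-free biochemical luciferase assay / Read-out: luciferase activation / Benchmarks: No-ATP low control, compound-free enzyme-plus-ATP high control / Medium: PBS buffer for ATP / Detection: luminescence measurement of luciferase light output / Schedule: 10 min at ambient temperature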
# FLuc inhib CS = counter-screen for luciferase assay inhibitors: firefly luciferase inhibition; P08659; ATPLite firefly luciferase biochemical luminescence, 10 min; inhibition, % at 10 µM; actives 1.5% (n = 200,000);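 active = inhibition above about 50% when tested at 10 µM, limit read from the data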
# APP 5'UTR act = APP 5'UTR luciferase reporter activation; activation, % at 2 µM; actives 1% (n = 190,000); SH-SY5Y APP 5'UTR luciferase reporter, luminescence; zero percent = DMSO vehicle wells;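 active = activation above a set limit, based on mean plus 3 SD of controls, cut at about 140% in these data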
# NF-kB expr up = compounds increasing NF-kB expression in human neuronal cells | NF-kB reporter expression; active compounds read high | fold change at 12.5 µM | actives 1.6% (n = 190,000) | AID 1239; in the data active = fold change above about 3.3
# APP transl inh = APP translation inhibition. inhibition, % at 2 µM. actives 0.82% (n = 190,000). AID 1285. SH-SY5Y APP 5'UTR-luciferase reporter, luminescence;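 active = inhibition above a set limit, derived from the sample mean plus 3 SD, cut at about 45% in these data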
# STAT1 act = STAT1 signaling activation; NIH 3T3 STAT1-luciferase reporter, IFN-gamma, luminescence; 100% = IFN-gamma alone, no compound; activation (% of control), % at 5.5 µM; actives 2.6% (n = 200,000); AID 932;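 active = activation above the screen-wide mean activation plus 3 SD, cut at about 130% in these data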
# Numbers stand for hits; i = inactive; nt = not tested or not shown.
SMILES,FLuc stim CS,FLuc inhib CS,APP 5'UTR act,NF-kB expr up,APP transl inh,STAT1 act
COc1ccccc1C(=O)Nc1ccc(C(=O)O)cc1,i,i,i,i,i,i
Nc1ccc(C(=O)OCc2nc3cc4ccccc4cc3[nH]2)cc1,i,i,i,i,i,i
O=C(NCCc1ccccc1)Nc1ccc(Cl)cc1,i,i,nt,i,nt,146.8
Cc1ccc2oc(=O)c(/C=C(\O)c3ccccc3)nc2c1,i,i,i,i,i,i
CN1CCN(Cc2cc(COCc3ccccc3)c3cccnc3c2O)CC1,i,i,i,5.3,72,i
CCOC(=O)C1CC(c2ccccc2)=NNC1=O (stereo not given),i,i,i,i,i,i
CCOC(=O)c1cc2occc2n1CC(=O)N1CCCc2ccccc21,i,i,i,i,i,i
Cc1cc(C)c2c(N)c(C(=O)NC3CC3)sc2n1,i,i,i,i,i,i
CCN(CC)c1ccc(NC(=O)c2cc(Cl)ccc2OC)cc1,i,i,i,i,i,i
COc1ccc(N=Nc2nc3ccc(Br)cc3n2C)cc1,i,84.3,i,i,i,i
CCOc1ccc(Nc2nc(NCC3CCCO3)c3ccccc3n2)cc1 (stereo not given),i,i,i,i,i,i
O=C(Nc1ccccc1)c1cc2n(n1)C(C(F)(F)F)CC(C1CC1)N2 (stereo not given),i,i,i,i,i,142
O=C(CSc1ccc2ccccc2n1)c1ccc2c(c1)OCO2,i,i,i,i,i,134
Cc1nnc(SCC(=O)Nc2ccccc2NC(=O)CSc2nnc(C)s2)s1,i,i,i,i,i,i
CN(Cc1cccs1)C(=O)CCCc1c[nH]c2ccccc12,i,i,i,i,i,130
N#CC1=C(N)Oc2ccc3ccccc3c2C1c1cccnc1 (stereo not given),i,i,i,i,54,i
Cc1ccc(C(=O)Nc2cccc(C(=O)O)c2)cc1,i,62,i,5.3,i,i
NC(=O)COc1ccc2oc(-c3ccccc3)cc(=O)c2c1,i,56,i,i,i,i
Cc1nc2ccccc2c2nc3ccccc3n12,i,i,i,i,i,i
c1ccc(Sc2ncnc3c2oc2ccccc23)cc1,i,i,i,i,i,144.3
Cc1nc2nc(-c3ccc(Cl)cc3)cn2nc1C,i,i,i,3.3,i,i
Cc1nnc(SCC(=O)Nc2nsc(-c3ccc(C(C)(C)C)cc3)n2)s1,i,i,147,8.6,i,141
O=C1CC(c2ccccc2)CC(O)=C1C=NCc1ccccc1Cl (stereo not given),i,i,i,i,61,i
O=C1CC(c2ccccc2)CC(O)=C1C=Nc1ccc(O)cc1 (stereo not given),i,i,i,i,i,132
CC(C)[C@H](NC(=O)c1ccco1)C(=O)OCC(=O)Nc1cccc(F)c1,i,i,i,i,i,i
SMILES,FLuc stim CS,FLuc inhib CS,APP 5'UTR act,NF-kB expr up,APP transl inh,STAT1 act
CC1(C(=O)NCc2ccccn2)C=CCN1C(=O)c1ccccc1 (stereo not given),i,i,i,i,i,i
Cc1ccc(C(=O)NC(=O)OCCn2c(C)cnc2[N+](=O)[O-])cc1,i,i,i,i,i,i
O=C(Cc1ccccc1)NCc1ccccn1,i,i,i,i,i,i
O=C(COc1ccc([N+](=O)[O-])cc1)NCCC1=CCCCC1,i,i,i,i,i,i
Cc1cc(C)c(C#N)c(SCc2nc3ccccc3c(=O)[nH]2)n1,i,i,153,i,i,i
Cc1cc(C)nc(NS(=O)(=O)c2ccc(N/C=C/C(=O)c3ccc(Cl)c(Cl)c3)cc2)n1,i,i,i,i,i,i
Cc1ccc(C(=O)Oc2ccc(N3C(=O)CCC3=O)c(C)c2)cc1,i,54,i,i,i,i
CCc1cccc2c(C(=O)COC(=O)c3c(C)noc3C)c[nH]c12,i,i,i,i,i,i
Cc1ccc(-c2cc(=O)c3cc(C)ccc3[nH]2)cc1,i,93,i,5.8,i,146
COCCOC(=O)c1[nH]c2c(c1C)C(=O)CC(c1ccc(N(C)C)cc1)C2 (stereo not given),i,i,i,i,i,i
Cc1ccc(/C=N/NC(=O)c2csc3c2CCCC3)cc1,i,i,i,3.77,89.7,i
COCCCNC(=S)N1CCN(S(=O)(=O)c2ccc(OC)cc2)CC1,i,i,i,i,i,i
Cc1cc(-c2ccn[nH]2)c(C)s1,i,i,i,i,i,i
